Measurements: ChEMBL document CHEMBL4373713, “Effect of 1-Deoxynojirimycin Isolated from Mulberry Leaves on Glucose Metabolism and Gut Microbiota in a Streptozotocin-Induced Diabetic Mouse Model” (J Nat Prod, 2019)
Calls of active or inactive are those of the source. The calls are words filed in the database; no cut-off is given here.

Columns and labels:
Format in all cases: functional, organism-based
Mus musculus [1] = assay: Antidiabetic activity in STZ-induced Kunming mouse model of diabetes assessed as increase in Lachnospiraceae level in feces at 31.25 to 125 mg/kg, po administered QD administered via gavage for 4 weeks by 16S rDNA based DNA sequencing analysis
Mus musculus [2] = assay: Antidiabetic activity in STZ-induced Kunming mouse model of diabetes assessed as increase in PFK expression level in liver at 125 m/kg, po administered QD administered via gavage for 4 weeks by Western blot analysis
Procedure, shortened: (§1)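 Livers from diabetic mice after 28 days of daily gavage (31.25–125 mg/kg) were homogenized and spun at 14 000g, 4 °C. Proteins were run on 10% SDS-PAGE and transferred to PVDF, then blocked in 5% milk for 1 h. Primary antibodies (GK, PK, PFK, PCB, PEPCK, FBPase, G-6-Pase, p-IR Tyr999, p-IRS-1 Ser307) were applied for 1 h at 25 °C, followed by HRP anti-rabbit IgG and ECL detection. Mean ± SD, Duncan's test.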

Mus musculus [3] = assay: Antidiabetic activity in STZ-induced Kunming mouse model of diabetes assessed as decrease in Prevo-tellaceae Ga6A1 level in feces at 31.25 to 125 mg/kg, po administered QD administered via gavage for 4 weeks by 16S rDNA based DNA sequencing analysis
Mus musculus [4] = assay: Antidiabetic activity in STZ-induced Kunming mouse model of diabetes assessed as decrease in TC level at 125 m/kg, po administered QD administered via gavage for 4 weeks
Procedure, shortened: (§2)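 STZ/high-fat-diet diabetic Kunming mice (n=10/group) were gavaged daily for 28 days at 31.25–125 mg/kg. After an overnight fast, orbital-sinus blood was taken and plasma was spun at 1000g, 4 °C. TC, TG and HDL-C were measured by kit. LDL-C was calculated by Friedewald: TC − (HDL-C + TG/2.2), with TG below 4.5 mmol/L. Data are mean ± SD, Duncan's test.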

Mus musculus [5] = assay: Antidiabetic activity in STZ-induced Kunming mouse model of diabetes assessed as down regulation of PCB expression level in liver at 62.5 to 125 m/kg, po administered QD administered via gavage for 4 weeks by Western blot analysis; procedure, shortened: as §1
Mus musculus [6] = assay: Antidiabetic activity in STZ-induced Kunming mouse model of diabetes assessed as decrease in Weis-sella level in feces at 31.25 to 125 mg/kg, po administered QD administered via gavage for 4 weeks by 16S rDNA based DNA sequencing analysis
Mus musculus [7] = assay: Antidiabetic activity in po dosed STZ-induced Kunming mouse model of diabetes assessed as decrease in IRS-1 (Ser 307 residues) expression in liver administered QD administered via gavage for 4 weeks by Western blot analysis; procedure, shortened: as §1
Mus musculus [8] = assay: Antidiabetic activity in STZ-induced Kunming mouse model of diabetes assessed as increase in Bifidobacterium level in feces at 31.25 to 125 mg/kg, po administered QD administered via gavage for 4 weeks by 16S rDNA based Illumina sequencing method
Mus musculus [9] = assay: Antidiabetic activity in STZ-induced Kunming mouse model of diabetes assessed as decrease in LDL-C level at 62.5 to 125 m/kg, po administered QD administered via gavage for 4 weeks; procedure, shortened: as §2
Mus musculus [10] = assay: Antidiabetic activity in po dosed STZ-induced Kunming mouse model of diabetes assessed as reduction in fasting serum glucose level administered QD administered via gavage for 4 weeks and measured 2 weeks during compound dosing
Procedure, shortened: (§3)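 Fasting serum glucose was taken from the tail tip on days 0, 7, 14, 21 and 28 in STZ (35 mg/kg i.p.)/high-fat-diet Kunming mice. Mice were gavaged once daily at 31.25, 62.5 or 125 mg/kg in 0.5 mL, n=10 per group.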

Mus musculus [11] = assay: Antidiabetic activity in STZ-induced Kunming mouse model of diabetes assessed as decrease in Rumino-coccaceae UCG-014 level in feces at 31.25 to 125 mg/kg, po administered QD administered via gavage for 4 weeks by 16S rDNA based Illumina sequencing method
Mus musculus [12] = assay: Antidiabetic activity in STZ-induced Kunming mouse model of diabetes assessed as reduction in TG level at 31.25 to 125 m/kg, po administered QD administered via gavage for 4 weeks; procedure, shortened: as §2
Mus musculus [13] = assay: Antidiabetic activity in STZ-induced Kunming mouse model of diabetes assessed as decrease in Prevo-tellaceae UCG-001 level in feces at 62.5 to 125 mg/kg, po administered QD administered via gavage for 4 weeks by 16S rDNA based DNA sequencing analysis
Mus musculus [14] = assay: Antidiabetic activity in STZ-induced Kunming mouse model of diabetes assessed as increase in PK expression level in liver at 62.5 to 125 m/kg, po administered QD administered via gavage for 4 weeks by Western blot analysis; procedure, shortened: as §1
Mus musculus [15] = assay: Antidiabetic activity in STZ-induced Kunming mouse model of diabetes assessed as decrease in Klebsiella level in feces at 62.5 to 125 mg/kg, po administered QD administered via gavage for 4 weeks by 16S rDNA based DNA sequencing analysis
Mus musculus [16] = assay: Antidiabetic activity in STZ-induced Kunming mouse model of diabetes assessed as down regulation of PEPCK expression level in liver at 62.5 to 125 m/kg, po administered QD administered via gavage for 4 weeks by Western blot analysis; procedure, shortened: as §1
Mus musculus [17] = assay: Antidiabetic activity in STZ-induced Kunming mouse model of diabetes assessed as reduction in serum glucose level 125 mg/kg, po administered QD administered via gavage for 4 weeks and measured 4 weeks during compound dosing; procedure, shortened: as §3
Mus musculus [18] = assay: Antidiabetic activity in po dosed STZ-induced Kunming mouse model of diabetes assessed as reduction in HOMA-IR index level administered QD administered via gavage for 4 weeks
Procedure, shortened: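 Fasting serum insulin was measured by commercial kit on plasma from orbital-sinus blood taken after an overnight fast at day 28. HOMA-IR was derived to assess insulin sensitivity. Diabetic mice were gavaged daily at 31.25–125 mg/kg. Mean ± SD, Duncan's test.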

Mus musculus [19] = assay: Antidiabetic activity in STZ-induced Kunming mouse model of diabetes assessed as increase in Lactococcus level in feces at 31.25 to 125 mg/kg, po administered QD administered via gavage for 4 weeks by 16S rDNA based DNA sequencing analysis
Mus musculus [20] = assay: Antidiabetic activity in po dosed STZ-induced Kunming mouse model of diabetes assessed as increase in IR phosphorylation at (Tyr 999 residues) expression in liver administered QD administered via gavage for 4 weeks by Western blot analysis; procedure, shortened: as §1
Mus musculus [21] = assay: Antidiabetic activity in po dosed STZ-induced Kunming mouse model of diabetes assessed as reduction in ALT activity administered QD administered via gavage for 4 weeks
Procedure, shortened: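 Diabetic mice (high-fat diet plus STZ 35 mg/kg i.p.) were dosed by gavage once daily for 28 days at 31.25–125 mg/kg. After an overnight fast at endpoint, liver and plasma were collected. ALT, hepatic glycogen and pyruvic acid were measured with commercial kits.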

Structure (SMILES): OC[C@H]1NC[C@H](O)[C@@H](O)[C@@H]1O
- Activity (Mus musculus [1]): Active
- Activity (Mus musculus [2]): Active
- Activity (Mus musculus [3]): Active
- Activity (Mus musculus [4]): Active
- Activity (Mus musculus [5]): Active
- Activity (Mus musculus [6]): Active
- Activity (Mus musculus [7]): Dose-dependent effect
- Activity (Mus musculus [8]): Active
- Activity (Mus musculus [9]): Active
- Activity (Mus musculus [10]): Dose-dependent effect
- Activity (Mus musculus [11]): Active
- Activity (Mus musculus [12]): Active
- Activity (Mus musculus [13]): Active
- Activity (Mus musculus [14]): Active
- Activity (Mus musculus [15]): Active
- Activity (Mus musculus [16]): Active
- Activity (Mus musculus [17]): Active
- Activity (Mus musculus [18]): Dose-dependent effect
- Activity (Mus musculus [19]): inactive
- Activity (Mus musculus [20]): Dose-dependent effect
- Activity (Mus musculus [21]): Dose-dependent effect
